For one assay, the system named is Staphylococcus aureus. Put plainly: Antibacterial activity against Staphylococcus aureus at 25 ug/ml after overnight incubation by plate colony counting method relative to control. The class given is functional. In outline: (§1)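 Plate colony counting on nutrient agar. Suspensions made from fresh colonies on NA slants grown 24 h, then serially diluted tenfold in sterile water. Duplicate aliquots of the 10^-5 and 10^-6 dilutions spread on NA plates containing test compound at 25 µg/mL; control plates NA only. Incubated overnight at 35 °C, colonies counted, inhibition given as percentage.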

Assay [1] is described as follows: Inhibition of Escherichia coli BL21.19 SecA after 30 mins by malachite green dye-based assay. In a few lines:
(§2)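 SecA ATPase from E. coli BL21.19. Reaction contains Tris-HCl buffer (pH 7.6, with KCl, NH4Cl, DTT, Mg(OAc)2), […], […] and sample, diluted with distilled water; water as blank. Incubated 37 °C for 30 min. Malachite green/ammonium molybdate/Triton X-100 colour reagent added, then 34% citrate after 1 min. Absorbance read at 660 nm and inhibition calculated from it.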

The subject of another assay is Bacillus subtilis. Put plainly: Antibacterial activity against Bacillus subtilis at 25 ug/ml after overnight incubation by plate colony counting method relative to control. The class given is functional. In a few lines:
as §1

The subject of assay [2] is Bacillus amyloliquefaciens. Put plainly: Antibacterial activity against Bacillus amyloliquefaciens at 25 ug/ml after overnight incubation by plate colony counting method relative to control. It counts as functional. In a few lines: as §1
The test system of assay [3] is Escherichia coli. Put plainly: Inhibition of Escherichia coli BL21.19 SecA at 10 ug/ml after 30 mins by malachite green dye-based assay relative to control. In outline: as §2
Assay [4] concerns Escherichia coli. Put plainly: Inhibition of Escherichia coli BL21.19 SecA at 20 ug/ml after 30 mins by malachite green dye-based assay relative to control. In outline: as §2

In brackets after ≈: the same amount, converted by molar mass.

Consider `N#Cc1c(-c2ccc(-c3ccccc3)cc2)nc(SCc2ccc(CSc3nc(-c4ccc(-c5ccccc5)cc4)c(C#N)c(=O)[nH]3)cc2)[nH]c1=O`, for which the inhibition at 25 µg/mL in the assay with Staphylococcus aureus was determined as 87%; with Bacillus subtilis, 62%; in assay [2], 85%. This molecule also gave a half-inhibitory concentration (IC50) in assay [1] of 20.8 µg/mL (≈ 29.2 µM).

Regarding `N#Cc1c(-c2ccccc2)nc(SCc2ccc(-c3nn4c(-c5ccccc5)nnc4s3)cc2)[nH]c1=O`, the inhibition at 25 µg/mL was found to be 44% in the assay with Staphylococcus aureus, 48% with Bacillus subtilis and 57% in assay [2].

For `N#Cc1c(-c2ccc(-c3ccccc3)cc2)nc(SCc2ccc(-c3nn4c(-c5ccccc5)nnc4s3)cc2)[nH]c1=O`, the inhibition at 25 µg/mL in the assay with Staphylococcus aureus turned out to be 68%; in the assay on Bacillus subtilis, 57%; in assay [2], 58%.

For `N#Cc1c(-c2ccccc2Cl)nc(SCc2ccc(-c3nn4c(-c5ccccc5)nnc4s3)cc2)[nH]c1=O`, the inhibition at 25 µg/mL with Staphylococcus aureus worked out at 46%; in the assay with Bacillus subtilis, 55%; in assay [2] it was 66%.

As for `N#Cc1c(-c2ccc(Cl)cc2Cl)nc(SCc2ccc(-c3nn4c(-c5ccccc5Cl)nnc4s3)cc2)[nH]c1=O`, the figures for the inhibition at 25 µg/mL (with Staphylococcus aureus; in the assay with Bacillus subtilis; in assay [2]) were 85%, 92% and 80%, respectively. For the same molecule, the IC50 entry in assay [1] is “Nd(Insoluble)”.

As to `N#Cc1c(-c2ccc(-c3ccccc3)cc2)nc(SCc2ccc(-c3nn4c(-c5c(Cl)cccc5Cl)nnc4s3)cc2)[nH]c1=O`, the inhibition at 25 µg/mL came to 84% with Staphylococcus aureus, 86% with Bacillus subtilis and 82% in assay [2].

Consider `N#Cc1c(-c2ccc(Cl)cc2)nc(SCc2ccc(-c3nn4c(-c5ccccc5)nnc4s3)cc2)[nH]c1=O`, for which the inhibition at 25 µg/mL was 49% in the assay on Staphylococcus aureus, 51% with Bacillus subtilis and 62% in assay [2].

On to `N#Cc1c(-c2ccc(Cl)cc2Cl)nc(SCc2ccc(-c3nn4c(-c5c(Cl)cccc5Cl)nnc4s3)cc2)[nH]c1=O`, for which the inhibition at 25 µg/mL worked out at 81% in the assay on Staphylococcus aureus, 86% in the assay on Bacillus subtilis and 78% in assay [2].

For the molecule `N#Cc1c(-c2c(Cl)cccc2Cl)nc(SCc2ccc(-c3nn4c(-c5ccccc5Cl)nnc4s3)cc2)[nH]c1=O`, the inhibition at 25 µg/mL with Staphylococcus aureus was determined as 56%; with Bacillus subtilis it was 63%; in assay [2], 78%.

For the molecule `N#Cc1c(-c2ccc(-c3ccccc3)cc2)nc(SCc2ccc(-c3nn4c(-c5ccccc5Cl)nnc4s3)cc2)[nH]c1=O`, the inhibition at 25 µg/mL in the assay with Staphylococcus aureus amounted to 83%; in the assay with Bacillus subtilis, 88%; in assay [2], 81%.

Turning to `N#Cc1c(-c2ccc(Cl)cc2Cl)nc(SCc2ccc(-c3nn4c(-c5ccccc5)nnc4s3)cc2)[nH]c1=O`, the inhibition at 25 µg/mL in the assay with Staphylococcus aureus stood at 88%; with Bacillus subtilis, 90%; in assay [2], 82%. In addition, the inhibition turned out to be 51% in the assay with Escherichia coli [3] and 72% in the assay with Escherichia coli [4]. For the same molecule, the IC50 in assay [1] turned out to be 9.7 µg/mL (≈ 16.5 µM).

With `N#Cc1c(-c2c(Cl)cccc2Cl)nc(SCc2ccc(-c3nn4c(-c5c(Cl)cccc5Cl)nnc4s3)cc2)[nH]c1=O`, the inhibition at 25 µg/mL turned out to be 82% in the assay with Staphylococcus aureus, 84% in the assay with Bacillus subtilis and 86% in assay [2].

For `N#Cc1c(-c2c(Cl)cccc2Cl)nc(SCc2ccc(-c3nn4c(-c5ccccc5)nnc4s3)cc2)[nH]c1=O`, the inhibition at 25 µg/mL in the assay with Staphylococcus aureus stood at 56%; in the assay on Bacillus subtilis, 49%; in assay [2], 60%.

For `CCn1cc(C(=O)O)c(=O)c2cc(F)c(N3CCNCC3)cc21` [NORFLOXACIN], the inhibition at 25 µg/mL turned out to be 86% in the assay on Staphylococcus aureus, 85% in the assay with Bacillus subtilis and 89% in assay [2].

The values above are taken from ChEMBL document CHEMBL3994608, “Design, synthesis and antimicrobial activities of thiouracil derivatives containing triazolo-thiadiazole as SecA inhibitors” (Eur J Med Chem, 2017).
